Source: ChEMBL document CHEMBL1129498, “Azole endothelin antagonists. 2. Structure-activity studies” (J Med Chem, 1996)

Columns and labels:
[1] = molecular target: T1, Endothelin receptor type B (Sus scrofa, UniProt P35463); experiment: Inhibitory activity was evaluated against ET- B Binding to Endothelin B receptor from porcine cerebellar membranes
T1 sequence (P35463 whole entry): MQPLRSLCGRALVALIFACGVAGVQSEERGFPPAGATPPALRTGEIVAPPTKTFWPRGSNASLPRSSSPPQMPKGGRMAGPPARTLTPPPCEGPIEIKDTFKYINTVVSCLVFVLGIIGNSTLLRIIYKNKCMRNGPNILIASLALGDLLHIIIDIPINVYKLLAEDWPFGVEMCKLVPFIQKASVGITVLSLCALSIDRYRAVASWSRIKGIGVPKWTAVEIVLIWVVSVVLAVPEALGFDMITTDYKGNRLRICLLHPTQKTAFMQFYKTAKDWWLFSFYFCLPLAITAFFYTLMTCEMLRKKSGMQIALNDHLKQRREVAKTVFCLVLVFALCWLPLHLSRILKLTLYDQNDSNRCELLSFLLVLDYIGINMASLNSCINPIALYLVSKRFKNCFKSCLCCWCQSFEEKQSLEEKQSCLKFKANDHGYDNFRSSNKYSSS

[2] = system: MMQ; experiment: Inhibitory activity was evaluated by measuring the PI hydrolysis in MMQ cell line; type: functional, cell-based, Rattus norvegicus; conditions: Rattus norvegicus, MMQ
Method in brief: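 MMQ cells (0.4 × 10⁶ cells/mL) labeled 16 h with 10 µCi/mL [³H]myoinositol in RPMI, PBS-washed, then held 60 min in buffer A with protease inhibitors and 10 mM LiCl. Compound pre-incubated 5 min, then 1 nM ET-1 challenge for 30 min at 37 °C, stopped with chloroform-methanol. Total inositol phosphates extracted and taken from the aqueous phase by AG1-X8 anion-exchange batch chromatography.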

[3] = molecular target: T2, Endothelin-1 receptor (Rattus norvegicus, UniProt P26684); experiment: Inhibitory activity was evaluated against ET- A Binding to Endothelin A receptor in MMQ cell homogenates; type: cell-free
T2 sequence (P26684 whole entry): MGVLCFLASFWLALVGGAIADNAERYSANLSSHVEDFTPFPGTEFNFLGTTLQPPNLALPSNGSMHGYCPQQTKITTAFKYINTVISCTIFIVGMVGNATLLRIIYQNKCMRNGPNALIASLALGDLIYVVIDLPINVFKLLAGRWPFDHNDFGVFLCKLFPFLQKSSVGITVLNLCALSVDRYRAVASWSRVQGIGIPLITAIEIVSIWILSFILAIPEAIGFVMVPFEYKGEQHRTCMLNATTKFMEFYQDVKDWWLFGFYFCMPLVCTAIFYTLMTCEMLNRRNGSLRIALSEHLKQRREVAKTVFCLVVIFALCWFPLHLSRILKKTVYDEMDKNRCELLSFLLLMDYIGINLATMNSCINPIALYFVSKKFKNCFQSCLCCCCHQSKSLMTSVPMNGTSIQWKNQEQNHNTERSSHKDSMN

IC50 [1]	IC50 [2]	IC50 [3]	SMILES
> 100 µM	–	0.11 µM	Cc1[nH]c([C@@H](Cc2cn(C)c3ccccc23)NC(=O)[C@H](CC(C)C)NC(=O)NC2CCC(O)CC2)nc1C(=O)O (some centres not stated)
> 100 µM	–	–	CCn1cc(C[C@@H](NC(=O)[C@H](CC(C)C)NC(=O)NC2CCCCC2)c2nc(C(=O)O)c(C)o2)c2ccccc21
80 µM	–	0.141 µM	Cc1[nH]c([C@@H](Cc2cn(C)c3ccccc23)NC(=O)[C@H](CC(C)C)NC(=O)NC2CCC(C)CC2)nc1C(=O)O (some centres not stated)
> 100 µM	–	2.52 µM	Cc1oc([C@@H](Cc2cn(C)c3ccccc23)NC(=O)[C@H](CC(C)C)NC(=O)NC2CCC(O)CC2)nc1C(=O)O (some centres not stated)
> 100 µM	–	0.62 µM	Cc1oc([C@@H](Cc2cn(C)c3ccccc23)NC(=O)[C@H](CC(C)C)NC(=O)N2CCCCCC2)nc1C(=O)O
55 µM	–	0.73 µM	CCn1cc(C[C@@H](NC(=O)[C@H](CC(C)C)NC(=O)NC2CCCCC2)c2nc(C(=O)O)c(C)[nH]2)c2ccccc21
99 µM	–	0.3 µM	Cc1oc([C@@H](Cc2cn(C)c3ccccc23)NC(=O)[C@H](CC(C)C)NC(=O)NC2CCCC2)nc1C(=O)O
> 100 µM	–	0.075 µM	Cc1[nH]c([C@@H](Cc2c[nH]c3ccccc23)NC(=O)[C@H](CC(C)C)NC(=O)NC2CCCCC2)nc1C(=O)O
> 100 µM	–	0.65 µM	Cc1oc([C@@H](Cc2cn(C)c3ccccc23)NC(=O)[C@H](CC(C)C)NC(=O)NC2CCCCC2C)nc1C(=O)O (some centres not stated)
> 100 µM	–	–	Cc1[nH]c([C@@H](Cc2cn(C)c3ccccc23)NC(=O)[C@H](CC(C)C)NC(=O)N2CCCCCC2)nc1C(=O)O
> 100 µM	–	–	Cc1oc([C@@H](Cc2cn(C)c3ccccc23)NC(=O)[C@H](CC(C)C)NC(=O)NC2CCC(C)CC2)nc1C(=O)O (some centres not stated)
13 µM	–	0.018 µM	Cc1[nH]c([C@@H](Cc2cn(C)c3ccccc23)NC(=O)[C@H](CC(C)C)NC(=O)NC2CCCCC2C)nc1C(=O)O (some centres not stated)
> 100 µM	–	0.96 µM	Cc1oc([C@@H](Cc2cn(C)c3ccccc23)NC(=O)[C@H](CC(C)C)NC(=O)NC2CCCC(C)C2)nc1C(=O)O (some centres not stated)
56 µM	–	0.2 µM	Cc1oc([C@@H](Cc2cn(C)c3ccccc23)NC(=O)[C@H](CC(C)C)NC(=O)NC2(C)CCCCC2)nc1C(=O)O
75 µM	–	0.4 µM	Cc1oc([C@@H](Cc2cn(C)c3ccccc23)NC(=O)[C@H](CC(C)C)NC(=O)NC2CCCCCC2)nc1C(=O)O
67 µM	0.043 µM	0.037 µM	Cc1[nH]c([C@@H](Cc2cn(C)c3ccccc23)NC(=O)[C@H](CC(C)C)NC(=O)NC2CCCC2)nc1C(=O)O
> 100 µM	–	–	Cc1oc([C@@H](Cc2c[nH]c3ccccc23)NC(=O)[C@H](CC(C)C)NC(=O)NC2CCCCC2)nc1C(=O)O
48 µM	–	0.23 µM	Cc1oc([C@@H](Cc2cn(C)c3ccccc23)NC(=O)[C@H](CC(C)C)NC(=O)NC2CCCc3ccccc32)nc1C(=O)O (some centres not stated)
> 100 µM	–	0.22 µM	Cc1oc([C@@H](Cc2cn(C)c3ccccc23)NC(=O)[C@H](CC(C)C)NC(=O)NC2CCCCC2)nc1C(=O)O
67 µM	–	0.8 µM	Cc1oc([C@@H](Cc2cn(C)c3ccccc23)NC(=O)[C@H](CC(C)C)NC(=O)NC2CC3CCC2C3)nc1C(=O)O (stereo in doubt; 15o)
26 µM	–	0.45 µM	Cc1oc([C@@H](Cc2cn(C)c3ccccc23)NC(=O)[C@H](CC(C)C)NC(=O)NC2CC3CCC2C3)nc1C(=O)O (stereo in doubt; 15p)

More lines, now with the values behind:

SMILES	IC50 [1]	IC50 [2]	IC50 [3]
Cc1[nH]c([C@@H](Cc2c[nH]c3ccccc23)NC(=O)[C@H](CC(C)C)NC(=O)N2CCCCCC2)nc1C(=O)O	> 100 µM	0.78 µM	–
Cc1oc([C@@H](Cc2c[nH]c3ccccc23)NC(=O)[C@H](CC(C)C)NC(=O)NCc2ccccc2)nc1C(=O)O	96 µM	–	8.7 µM
COC(=O)C1(NC(=O)N[C@@H](CC(C)C)C(=O)N[C@H](Cc2cn(C)c3ccccc23)c2nc(C(=O)O)c(C)o2)CCCCC1	> 90 µM	–	0.12 µM
Cc1oc([C@@H](Cc2cn(C)c3ccccc23)NC(=O)[C@H](CC(C)C)NC(=O)NC23CC4CC(CC(C4)C2)C3)nc1C(=O)O	19 µM	–	0.9 µM
Cc1oc([C@@H](Cc2c[nH]c3ccccc23)NC(=O)[C@H](CC(C)C)NC(=O)N2CCCCCC2)nc1C(=O)NCC(=O)O	> 100 µM	–	1.9 µM
Cc1oc([C@@H](Cc2c[nH]c3ccccc23)NC(=O)[C@H](CC(C)C)NC(=O)N2CCCCCC2)nc1CC(=O)O	> 100 µM	–	9.6 µM
Cc1[nH]c([C@@H](Cc2c[nH]c3ccccc23)NC(=O)[C@H](CC(C)C)NS(=O)(=O)N2CCCCCC2)nc1C(=O)O	> 100 µM	–	> 100 µM
CCN(CC)C(=O)N[C@@H](CC(C)C)C(=O)N[C@H](Cc1c[nH]c2ccccc12)c1nc(C(=O)O)c(C)[nH]1	> 100 µM	–	1 µM
CNC(=O)c1nc([C@@H](Cc2c[nH]c3ccccc23)NC(=O)[C@H](CC(C)C)NC(=O)N2CCCCCC2)oc1C	65 µM	–	3 µM
Cc1oc([C@@H](Cc2cn(C)c3ccccc23)NC(=O)[C@H](CC(C)C)NC(=O)NC2C3CC4CC(C3)CC2C4)nc1C(=O)O (some centres not stated)	26 µM	–	0.44 µM
Cc1oc([C@@H](Cc2cn(C)c3ccccc23)NC(=O)[C@H](CC(C)C)NC(=O)n2ccc3ccccc32)nc1C(=O)O	12 µM	–	0.058 µM
Cc1c(C(=O)O)nc([C@@H](Cc2c[nH]c3ccccc23)NC(=O)[C@H](CC(C)C)NC(=O)N2CCCCCC2)n1C	> 100 µM	–	–
Cc1oc([C@@H](Cc2c[nH]c3ccccc23)NC(=O)[C@H](CC(C)C)NC(=O)N2CCCCCC2)nc1C(=O)NO	> 100 µM	–	2.9 µM
CCN(CC)C(=O)N[C@@H](CC(C)C)C(=O)N[C@H](Cc1c[nH]c2ccccc12)c1nc(C(=O)O)c(C)o1	> 100 µM	–	3 µM
Cc1oc([C@@H](Cc2c[nH]c3ccccc23)NC(=O)[C@H](CC(C)C)NC(=O)N2CCCCCC2)nc1C(=O)O	> 100 µM	4.5 µM	–
Cc1[nH]c([C@@H](Cc2c[nH]c3ccccc23)NC(=O)[C@H](CC(C)C)NC(=O)NCc2ccccc2)nc1C(=O)O	> 100 µM	–	2.1 µM
Cc1oc([C@@H](Cc2cn(C)c3ccccc23)NC(=O)[C@H](CC(C)C)NC(=O)Nc2cccc(F)c2)nc1C(=O)O	55 µM	–	0.066 µM
Cc1oc([C@@H](Cc2cn(C)c3ccccc23)NC(=O)[C@H](CC(C)C)NC(=O)Nc2ccccn2)nc1C(=O)O	66 µM	–	0.074 µM
Cc1oc([C@@H](Cc2cn(C)c3ccccc23)NC(=O)[C@H](CC(C)C)NC(=O)Nc2c(F)c(F)c(F)c(F)c2F)nc1C(=O)O	> 100 µM	–	3.55 µM
Cc1oc([C@@H](Cc2c[nH]c3ccccc23)NC(=O)[C@H](CC(C)C)NS(=O)(=O)N2CCCCCC2)nc1C(=O)O	> 100 µM	–	> 100 µM
CCOC(=O)c1nc([C@@H](Cc2c[nH]c3ccccc23)NC(=O)[C@H](CC(C)C)NC(=O)N2CCCCCC2)oc1C	43 µM	–	–
Cc1c(C(=O)O)nc([C@@H](Cc2c[nH]c3ccccc23)NC(=O)[C@H](CC(C)C)NC(=O)N2CCCCCC2)n1Cc1ccccc1	> 100 µM	–	–
Cc1oc([C@@H](Cc2cn(C)c3ccccc23)NC(=O)[C@H](CC(C)C)NC(=O)Nc2ccc(F)cc2)nc1C(=O)O	> 100 µM	–	1.9 µM
